Measurements collected from several papers.
Lines come from different studies, so protocols differ.
Observed: cell growth or viability

C=C(NC(=O)C(=C)NC(=O)c1csc(C2=N[C@@H]3c4csc(n4)[C@H]4NC(=O)c5csc(n5)[C@H]([C@](C)(O)[C@@H](C)O)NC(=O)[C@H]5CSC(=N5)/C(=C/C)NC(=O)[C@H]([C@@H](C)O)NC(=O)c5csc(n5)[C@]3(CC2)NC(=O)[C@H](C)NC(=O)C(=C)NC(=O)[C@H](C)NC(=O)[C@H]([C@@H](C)CC)N[C@@H]2C=Cc3c([C@H](C)O)cc(nc3[C@H]2O)C(=O)O[C@@H]4C)n1)C(N)=O  EC50 (LNCaP): 4.4 µM
N#CSCCCCOc1ccc2c(-c3ccccc3)cc(=O)oc2c1  GI50 (MIA PaCa-2; SRB): 28 µM
Nc1nc(S)nc(O)c1N=Cc1cn(-c2ccccc2)nc1-c1ccccc1  CC50 (Jurkat; 48 h): 17.3 µM
C[C@H](Nc1ccc2c(c1)OCCn1cc(N3C(=O)OC[C@H]3C(F)F)nc1-2)C(N)=O  EC50 (TCC-SUP; ATP luminescence; 5 days): 0.0516 µM
Cc1c(Cl)c(=O)oc2cc(OCCCCSC#N)ccc12  GI50 (MIA PaCa-2; SRB): 8.2 µM
O=c1[nH]ncc(NN=Cc2cn(-c3ccccc3)nc2-c2ccccc2)c1Cl  CC50 (Jurkat; 48 h): 3.66 µM
Cc1nc(NC(=O)N2CCC[C@H]2C(N)=O)sc1-c1ccnc(C(C)(C)C(F)(F)F)c1  EC50 (TCC-SUP; ATP luminescence; 5 days): 3.07 µM
Cc1nc(Nc2ncc(C(=O)Nc3c(C)cccc3Cl)s2)cc(N2CC[C@H](O)C2)n1  inhibition (Jurkat; ATP luminescence; 10 µM; 72 h): 47%
Nc1nc(S)nc(O)c1N=Cc1cn(-c2ccccc2)nc1-c1ccc([N+](=O)[O-])cc1  CC50 (Jurkat; 48 h): > 40 µM
Cc1c(-c2ccc(N3CCc4cccc(C(=O)Nc5nc6ccccc6s5)c4C3)nc2C(=O)NCCCCCCNc2cccc3c2C(=O)N(C2CCC(=O)NC2=O)C3=O)cnn1CC12CC3CC(CC(C3)C1)C2 (stereo not shown)  IC50 (MOLT-4; MTS; 48 h): 1.03 µM
COc1ccc(-c2nn(-c3ccccc3)cc2C=Nc2c(N)nc(S)nc2O)cc1  CC50 (Jurkat; 48 h): 17.3 µM
Cc1c(-c2ccc(N3CCc4cccc(C(=O)Nc5nc6ccccc6s5)c4C3)nc2C(=O)O)cnn1CC12CC3CC(C1)CC(C(=O)NCCCCCCNc1cccc4c1C(=O)N(C1CCC(=O)NC1=O)C4=O)(C3)C2 (stereo not shown)  IC50 (MOLT-4; MTS; 48 h): 0.0162 µM
O=C(C[C@@H](C(F)F)n1ccc(F)n1)N1CCC(O)(Cn2cnc3c(cnn3-c3ccc(F)cc3)c2=O)CC1  viability (LNCaP; CCK-8; 1.524 nM): 90%
